In ChEMBL document CHEMBL1275497, “Genetic and structural insights into the dissemination potential of the extremely broad-spectrum class A beta-lactamase KPC-2 identified in an Escherichia coli strain and an Enterobacter cloacae strain isolated from the same patient in France” (2008):
In brackets after ≈: the same amount, converted by molar mass.

Experiments:
Escherichia coli [1] = experiment: Antimicrobial activity against blaKPC-2 and blaTEM-1 producing Escherichia coli 2138 by Etest method; assay type: functional
Escherichia coli [2] = experiment: Antimicrobial activity against Escherichia coli TOP10 harboring blaKPC-2 and blaTEM-1 gene by Etest method; assay type: functional
Procedure, shortened: (§1)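 Strain is an E. coli Top10 transformant obtained by electroporation of plasmid DNA extracted from E. coli 2138. MICs were read by Etest.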

Escherichia coli [3] = experiment: Antimicrobial activity against Escherichia coli J53 harboring blaKPC-2 and blaTEM-1 by Etest method; assay type: functional
Procedure, shortened: (§2)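 Strain is an E. coli J53 (rifampin-resistant) transconjugant from E. cloacae 7506. Donor and recipient were mixed at 1:1 and 4:1, shaken in brain heart infusion at 37°C for 3 h, then held on a filter on BHI agar for 18 h at 37°C. Transconjugants were selected on LB agar with ampicillin 100 µg/ml, ticarcillin 50 µg/ml and rifampin 1000 µg/ml. MICs were read by Etest.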

Enterobacter cloacae [4] = experiment: Antimicrobial activity against blaKPC-2, blaKLUC-2 and blaTEM-1 producing Enterobacter cloacae 7506 by Etest method; assay type: functional
Escherichia coli [5] = experiment: Antimicrobial activity against Escherichia coli TOP10 by Etest method; assay type: functional
Escherichia coli [6] = experiment: Activity of Escherichia coli 2138 beta-lactamase KPC-2 by spectrophotometry
Procedure, shortened: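 KPC-2 was expressed in E. coli BL21(DE3) grown in LB with 50 µg/ml kanamycin and induced with 0.4 mM IPTG. It was purified by Q Sepharose, then Bioscale S cation exchange with a 0–1 M NaCl gradient in 40 mM Bis-Tris pH 5.9, then Superdex 75. Km and kcat were measured spectrophotometrically at 37°C in 50 mM phosphate buffer, pH 7.0, using previously described absorption coefficients.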

Escherichia coli [7] = experiment: Antimicrobial activity against Escherichia coli J53 by Etest method; assay type: functional
Escherichia coli [8] = experiment: Antimicrobial activity against blaKPC-2 producing Escherichia coli DH5alpha by Etest method; conditions: DH5[alpha]
Enterobacter cloacae [9] = experiment: Antimicrobial activity against blaKPC-2, blaKLUC-2 and blaTEM-1 producing Enterobacter cloacae 7506 by Etest method in presence of beta-lactamase inhibitor Tazobactam; assay type: functional
Escherichia coli [10] = experiment: Antimicrobial activity against Escherichia coli J53 harboring blaKPC-2 and blaTEM-1 gene by Etest method in presence of beta-lactamase inhibitor Tazobactam; assay type: functional; procedure, shortened: as §2
Escherichia coli [11] = experiment: Antimicrobial activity against Escherichia coli TOP10 harboring blaKPC-2 and blaTEM-1 gene by Etest method in presence of beta-lactamase inhibitor Tazobactam; assay type: functional; procedure, shortened: as §1
Escherichia coli [12] = experiment: Antimicrobial activity against Escherichia coli TOP10 by Etest method in presence of beta-lactamase inhibitor Tazobactam; assay type: functional
Escherichia coli [13] = experiment: Antimicrobial activity against Escherichia coli J53 by Etest method in presence of beta-lactamase inhibitor Tazobactam; assay type: functional
Escherichia coli [14] = experiment: Antimicrobial activity against blaKPC-2 and blaTEM-1 producing Escherichia coli 2138 by Etest method in presence of beta-lactamase inhibitor Tazobactam; assay type: functional
Escherichia coli [15] = experiment: Antimicrobial activity against blaKPC-2 and blaTEM-1 Escherichia coli 2138 by Etest method in presence of beta-lactamase inhibitor clavulanic acid; assay type: functional
Procedure, shortened: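 MIC read by Etest on the clinical E. coli isolate recovered from a patient hospitalized in France.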

Enterobacter cloacae [16] = experiment: Antimicrobial activity against blaKPC-2, blaKLUC-2 and blaTEM-1 producing Enterobacter cloacae 7506 by Etest method in presence of beta-lactamase inhibitor clavulanic acid; assay type: functional
Escherichia coli [17] = experiment: Antimicrobial activity against Escherichia coli J53 harboring blaKPC-2 and blaTEM-1 gene by Etest method in presence of beta-lactamase inhibitor clavulanic acid; assay type: functional
Procedure, shortened: (§3)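 MIC by Etest on E. coli J53 (Rifr) recipient and its transconjugants. Transconjugants came from liquid and solid mating at 1:1 and 4:1 recipient:donor ratios in brain heart infusion (37°C, 3 h), then filter mating for 18 h at 37°C. Selection was on LB agar with ampicillin (100 µg/ml), ticarcillin (50 µg/ml) and rifampin (1000 µg/ml).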

Escherichia coli [18] = experiment: Antimicrobial activity against Escherichia coli TOP10 harboring blaKPC-2 and blaTEM-1 gene by Etest method in presence of beta-lactamase inhibitor clavulanic acid; assay type: functional
Procedure, shortened: (§4)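 MIC by Etest on E. coli Top10 host and its transformants. Transformants were obtained by electroporating plasmid DNA extracted from the clinical E. coli isolate.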

Escherichia coli [19] = experiment: Antimicrobial activity against Escherichia coli TOP10 by Etest method in presence of beta-lactamase inhibitor clavulanic acid; assay type: functional; procedure, shortened: as §4
Escherichia coli [20] = experiment: Antimicrobial activity against Escherichia coli J53 by Etest method in presence of beta-lactamase inhibitor clavulanic acid; assay type: functional; procedure, shortened: as §3

SMILES | MIC (Escherichia coli [1]) [µg/mL] | MIC (Escherichia coli [2]) [µg/mL] | MIC (Escherichia coli [3]) [µg/mL] | MIC (Enterobacter cloacae [4]) [µg/mL] | MIC (Escherichia coli [5]) [µg/mL] | Km (Escherichia coli [6]) [µM] | kcat (Escherichia coli [6]) [s⁻¹] | MIC (Escherichia coli [7]) [µg/mL] | also measured
C[C@@H](O)[C@H]1C(=O)N2C(C(=O)O)=C(SCCNC=N)C[C@H]12 [IMIPENEM ANHYDROUS] | 3 (≈ 10 µM) | 1.5 (≈ 5.01 µM) | 0.5 (≈ 1.67 µM) | 3 (≈ 10 µM) | 0.19 (≈ 0.635 µM) | 88 | 20 | 0.094 (≈ 0.314 µM) | 
CC(C)(O/N=C(\C(=O)N[C@@H]1C(=O)N2C(C(=O)[O-])=C(C[n+]3ccccc3)CS[C@H]12)c1csc(N)n1)C(=O)O [CEFTAZIDIME] | 8 (≈ 14.6 µM) | 6 (≈ 11 µM) | 2 (≈ 3.66 µM) | 32 (≈ 58.5 µM) | 0.19 (≈ 0.348 µM) |  |  | 0.064 (≈ 0.117 µM) | MIC (Escherichia coli [8]): 32 µg/mL (≈ 58.5 µM)
CC(=O)OCC1=C(C(=O)O)N2C(=O)[C@@H](NC(=O)Cc3cccs3)[C@H]2SC1 |  |  |  |  |  | 141 | 106 |  | 
CCN1CCN(C(=O)N[C@@H](C(=O)N[C@@H]2C(=O)N3[C@@H]2SC(C)(C)[C@@H]3C(=O)O)c2ccccc2)C(=O)C1=O [PIPERACILLIN] | > 256 | > 256 | > 256 | > 256 | 0.75 (≈ 1.45 µM) | 51 | 40 | 0.38 (≈ 0.734 µM) | MIC (Enterobacter cloacae [9]): > 256 µg/mL; MIC (Escherichia coli [10]): > 256 µg/mL; MIC (Escherichia coli [11]): > 256 µg/mL; MIC (Escherichia coli [12]): 0.75 µg/mL; MIC (Escherichia coli [13]): 0.38 µg/mL; MIC (Escherichia coli [14]): > 256 µg/mL
CC1(C)S[C@@H]2[C@H](NC(=O)[C@H](C(=O)O)c3ccsc3)C(=O)N2[C@H]1C(=O)O [TICARCILLIN] | > 256 | > 256 | > 256 | > 256 | 1.5 (≈ 3.9 µM) |  |  | 1.5 (≈ 3.9 µM) | 
C[C@H]1[C@H](NC(=O)/C(=N\OC(C)(C)C(=O)O)c2csc(N)n2)C(=O)N1S(=O)(=O)O [AZTREONAM] | 64 (≈ 147 µM) | 24 (≈ 55.1 µM) | 8 (≈ 18.4 µM) |  | 0.047 (≈ 0.108 µM) | 35 | 3 | < 0.016 | 
CO/N=C(\C(=O)N[C@@H]1C(=O)N2C(C(=O)O)=C(COC(C)=O)CS[C@H]12)c1csc(N)n1 [CEFOTAXIME] | 16 (≈ 35.1 µM) | 12 (≈ 26.3 µM) | 4 (≈ 8.78 µM) | > 32 | 0.047 (≈ 0.103 µM) | 174 | 66 | 0.032 (≈ 0.0703 µM) | 
CC1(C)S[C@@H]2[C@H](NC(=O)Cc3ccccc3)C(=O)N2[C@H]1C(=O)O |  |  |  |  |  | 44 | 45 |  | 
CO/N=C(\C(=O)N[C@@H]1C(=O)N2C(C(=O)O)=C(COC(N)=O)CS[C@H]12)c1ccco1 |  |  |  |  |  | 160 | 66 |  | 
CC1(C)S[C@@H]2[C@H](NC(=O)[C@H](N)c3ccc(O)cc3)C(=O)N2[C@H]1C(=O)O [AMOXICILLIN] | > 256 | > 256 | > 256 | > 256 | 3 (≈ 8.21 µM) |  |  | 3 (≈ 8.21 µM) | MIC (Escherichia coli [15]): 24 µg/mL; MIC (Enterobacter cloacae [16]): 96 µg/mL; MIC (Escherichia coli [17]): 16 µg/mL; MIC (Escherichia coli [18]): 48 µg/mL; MIC (Escherichia coli [19]): 2 µg/mL; MIC (Escherichia coli [20]): 2 µg/mL
CO/N=C(\C(=O)N[C@@H]1C(=O)N2C(C(=O)[O-])=C(C[n+]3cccc4c3CCC4)CS[C@H]12)c1csc(N)n1 |  |  |  |  |  | 251 | 12 |  | 
CC1(C)S[C@@H]2[C@H](NC(=O)[C@H](N)c3ccccc3)C(=O)N2[C@H]1C(=O)O |  |  |  |  |  | 29 | 20 |  | 
